Laboratory results published in ChEMBL document CHEMBL1255218, “Development of molecular probes for the human 5-HT(6) receptor” (J Med Chem, 2010).
The source made the active and inactive calls. The calls are words filed in the database; no cut-off is given here.

Assays:
[1] = target: T1, 5-hydroxytryptamine receptor 6 (Homo sapiens, UniProt P50406); assay: Displacement of [3H]LSD from human 5HT6 receptor expressed in HEK293 cells; type: cell-based
Method in brief: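 Membranes from HEK-293 cells stably expressing human 5-HT6R, in 50 mM Tris-HCl, 10 mM MgCl2, 0.5 mM EDTA, pH 7.4. Incubated 60 min at 37 °C with 2.5 nM [3H]LSD and competitor (10^-5 to 10^-10 M). Nonspecific binding defined with 100 μM serotonin. Filtered on 0.5% PEI-soaked filters; scintillation count. Ki by Cheng-Prusoff; 2-4 experiments in triplicate.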

[2] = target: T1, 5-hydroxytryptamine receptor 6; assay: Binding affinity to human 5HT6 receptor expressed in COS7 cells assessed as emission fluorescence intensity; type: cell-based; conditions: COS-7
[3] = target: T1, 5-hydroxytryptamine receptor 6; assay: Binding affinity to human 5HT6 receptor assessed as emission fluorescence intensity

T1 sequence (P50406 whole entry): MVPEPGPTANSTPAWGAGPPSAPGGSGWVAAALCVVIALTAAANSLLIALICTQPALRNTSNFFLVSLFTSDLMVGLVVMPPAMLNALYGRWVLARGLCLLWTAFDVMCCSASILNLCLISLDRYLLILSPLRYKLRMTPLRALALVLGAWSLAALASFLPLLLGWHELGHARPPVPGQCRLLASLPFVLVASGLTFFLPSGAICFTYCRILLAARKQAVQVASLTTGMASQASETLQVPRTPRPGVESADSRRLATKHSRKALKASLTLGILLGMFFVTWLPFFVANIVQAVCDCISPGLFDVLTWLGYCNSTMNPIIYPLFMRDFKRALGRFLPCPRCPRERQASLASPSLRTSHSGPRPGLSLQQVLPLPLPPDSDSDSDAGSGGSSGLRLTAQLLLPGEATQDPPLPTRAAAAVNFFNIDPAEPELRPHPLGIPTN

| SMILES | Ki [1] [nM] | Activity [2] [a.u.] | Activity [3] |
| --- | --- | --- | --- |
| COc1ccc(NS(=O)(=O)c2sc3ccc(Cl)cc3c2C)cc1N1CCN(CCCCCCNS(=O)(=O)c2cccc3c(N(C)C)cccc23)CC1 | 266 | > 1000 | – |
| COc1ccc(NS(=O)(=O)c2ccc(-c3ncc(-c4ccc(N(C)C)cc4)o3)cc2)cc1N1CCNCC1 | 523 | – | inactive |
| COc1ccc(NS(=O)(=O)c2sc3ccc(Cl)cc3c2C)cc1N1CCN(CCCCCCCCNS(=O)(=O)c2cccc3c(N(C)C)cccc23)CC1 | 447 | > 1000 | – |
| COc1ccc(N(CCCCNS(=O)(=O)c2cccc3c(N(C)C)cccc23)S(=O)(=O)c2sc3ccc(Cl)cc3c2C)cc1N1CCNCC1 | 747 | 221 | – |
| COc1ccc(NS(=O)(=O)c2cccc3c(N(C)C)cccc23)cc1N1CCN(CCCCCCNS(=O)(=O)c2cccc3c(N(C)C)cccc23)CC1 | 554 | 287 | – |
| Cc1c(S(=O)(=O)Nc2ccc(OCCCCCCCCNS(=O)(=O)c3cccc4c(N(C)C)cccc34)c(N3CCNCC3)c2)sc2ccc(Cl)cc12 | 741 | 700 | – |

These reach a lower Ki [1]. Values come first.

| Ki [1] [nM] | Activity [2] [a.u.] | Activity [3] | SMILES |
| --- | --- | --- | --- |
| 215 | > 1000 | – | COc1ccc(N(CCCCCCCCNS(=O)(=O)c2cccc3c(N(C)C)cccc23)S(=O)(=O)c2sc3ccc(Cl)cc3c2C)cc1N1CCNCC1 |
| 194 | 450 | – | COc1ccc(NS(=O)(=O)c2cccc3c(N(C)C)cccc23)cc1N1CCN(CCCCCCCCNS(=O)(=O)c2cccc3c(N(C)C)cccc23)CC1 |
| 175 | > 1000 | – | COc1ccc(NS(=O)(=O)c2cccc3c(N(C)C)cccc23)cc1N1CCN(CCCCNS(=O)(=O)c2cccc3c(N(C)C)cccc23)CC1 |
| 165 | 730 | – | COc1ccc(NS(=O)(=O)c2sc3ccc(Cl)cc3c2C)cc1N1CCN(S(=O)(=O)c2cccc3c(N(C)C)cccc23)CC1 |
| 135 | 35 | – | COc1ccc(N(S(=O)(=O)c2cccc3c(N(C)C)cccc23)S(=O)(=O)c2cccc3c(N(C)C)cccc23)cc1N1CCNCC1 |
| 90 | – | – | COc1ccc(NS(=O)(=O)c2sc3ccc(Cl)cc3c2C)cc1N1CCN(CCCCCCNC(=O)CCCC[C@@H]2SC[C@@H]3NC(=O)N[C@@H]32)CC1 |
| 27 | 19 | – | COc1ccc(N(S(=O)(=O)c2sc3ccc(Cl)cc3c2C)S(=O)(=O)c2cccc3c(N(C)C)cccc23)cc1N1CCNCC1 |
| 8 | 52 | – | COc1ccc(NS(=O)(=O)c2cccc3c(N(C)C)cccc23)cc1N1CCNCC1 |
